Source: ChEMBL document CHEMBL3046428, “Isolation, characterization and antifungal activity of major constituents of the Himalayan lichen Parmelia reticulata Tayl” (2011)
Converted amounts (≈) assume the structure as drawn.

What was measured:
Assay type in all cases: functional
[1] = test system: Globisporangium debaryanum; test: Antifungal activity against Pythium debaryanum assessed as growth inhibition by poisoned food technique; conditions: read-out: ED50 (the source's name)
Outline: (§1)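 ED50 from poisoned-food growth inhibition on PDA at 250, 125 and 62.5 μg/mL in medium, with an acetone control. Plates were inoculated with a 5 mm mycelial disc, incubated at 28 °C, and colony diameter was measured in quadruplicate. Percent inhibition was corrected by Abbott's formula, using a correction factor from the 9 cm dish diameter, and ED50 (μg/mL) was derived by probit analysis.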

[2] = test system: Globisporangium debaryanum; test: Antifungal activity against Pythium debaryanum assessed as growth inhibition at 62.5 ug/ml by poisoned food technique
Outline: (§2)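 Poisoned-food assay on PDA. Test material was diluted in acetone and mixed into molten medium at final 250, 125 or 62.5 μg/mL, with 1 mL acetone as control. Plates received a 5 mm mycelial disc from the front of a 2-week-old colony and were incubated at 28 °C until control growth was nearly complete. Colony diameter was measured, giving %I = (C−T)/C×100. Mean ± SD of four replicates.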

[3] = test system: Globisporangium debaryanum; test: Antifungal activity against Pythium debaryanum assessed as growth inhibition at 125 ug/ml by poisoned food technique; outline: as §2
[4] = test system: Globisporangium debaryanum; test: Antifungal activity against Pythium debaryanum assessed as growth inhibition at 250 ug/ml by poisoned food technique; outline: as §2
Pythium aphanidermatum [5] = test: Antifungal activity against Pythium aphanidermatum assessed as growth inhibition by poisoned food technique; conditions: read-out: ED50 (the source's name); outline: as §1
Pythium aphanidermatum [6] = test: Antifungal activity against Pythium aphanidermatum assessed as growth inhibition at 62.5 ug/ml by poisoned food technique; outline: as §2
Pythium aphanidermatum [7] = test: Antifungal activity against Pythium aphanidermatum assessed as growth inhibition at 125 ug/ml by poisoned food technique; outline: as §2
Pythium aphanidermatum [8] = test: Antifungal activity against Pythium aphanidermatum assessed as growth inhibition at 250 ug/ml by poisoned food technique; outline: as §2
Fusarium udum [9] = test: Antifungal activity against Fusarium udum assessed as growth inhibition by poisoned food technique; conditions: read-out: ED50 (the source's name); outline: as §1
Fusarium udum [10] = test: Antifungal activity against Fusarium udum assessed as growth inhibition at 62.5 ug/ml by poisoned food technique; outline: as §2
Fusarium udum [11] = test: Antifungal activity against Fusarium udum assessed as growth inhibition at 125 ug/ml by poisoned food technique; outline: as §2
Fusarium udum [12] = test: Antifungal activity against Fusarium udum assessed as growth inhibition at 250 ug/ml by poisoned food technique; outline: as §2
Macrophomina phaseolina [13] = test: Antifungal activity against Rhizoctonia bataticola assessed as growth inhibition by poisoned food technique; conditions: read-out: ED50 (the source's name); outline: as §1
Macrophomina phaseolina [14] = test: Antifungal activity against Rhizoctonia bataticola assessed as growth inhibition at 62.5 ug/ml by poisoned food technique; outline: as §2
Macrophomina phaseolina [15] = test: Antifungal activity against Rhizoctonia bataticola assessed as growth inhibition at 125 ug/ml by poisoned food technique; outline: as §2
Macrophomina phaseolina [16] = test: Antifungal activity against Rhizoctonia bataticola assessed as growth inhibition at 250 ug/ml by poisoned food technique; outline: as §2
Rhizoctonia solani [17] = test: Antifungal activity against Rhizoctonia solani assessed as growth inhibition by poisoned food technique; conditions: read-out: ED50 (the source's name); outline: as §1
Rhizoctonia solani [18] = test: Antifungal activity against Rhizoctonia solani assessed as growth inhibition at 62.5 ug/ml by poisoned food technique; outline: as §2
Rhizoctonia solani [19] = test: Antifungal activity against Rhizoctonia solani assessed as growth inhibition at 125 ug/ml by poisoned food technique; outline: as §2
Rhizoctonia solani [20] = test: Antifungal activity against Rhizoctonia solani assessed as growth inhibition at 250 ug/ml by poisoned food technique; outline: as §2
Athelia rolfsii [21] = test: Antifungal activity against Athelia rolfsii assessed as growth inhibition by poisoned food technique; conditions: Agroathelia rolfsii; read-out: ED50 (the source's name); outline: as §1
Athelia rolfsii [22] = test: Antifungal activity against Athelia rolfsii assessed as growth inhibition at 62.5 ug/ml by poisoned food technique; conditions: Agroathelia rolfsii; outline: as §2
Athelia rolfsii [23] = test: Antifungal activity against Athelia rolfsii assessed as growth inhibition at 125 ug/ml by poisoned food technique; conditions: Agroathelia rolfsii; outline: as §2
Athelia rolfsii [24] = test: Antifungal activity against Athelia rolfsii assessed as growth inhibition at 250 ug/ml by poisoned food technique; conditions: Agroathelia rolfsii; outline: as §2

COC(=O)c1c(C)cc(O)c(C)c1O [ATRARIC ACID]
EC50 [1]: 57 µg/mL (≈ 290 µM)
inhibition at 62.5 µg/mL [2]: 44%
inhibition at 125 µg/mL [3]: 72.3%
inhibition at 250 µg/mL [4]: 89.3%
EC50 (Pythium aphanidermatum [5]): 81.5 µg/mL (≈ 415 µM)
inhibition at 62.5 µg/mL (Pythium aphanidermatum [6]): 22.3%
inhibition at 125 µg/mL (Pythium aphanidermatum [7]): 50%
inhibition at 250 µg/mL (Pythium aphanidermatum [8]): 88.3%
EC50 (Fusarium udum [9]): 82.3 µg/mL (≈ 420 µM)
inhibition at 62.5 µg/mL (Fusarium udum [10]): 26.7%
inhibition at 125 µg/mL (Fusarium udum [11]): 50%
inhibition at 250 µg/mL (Fusarium udum [12]): 80.5%
EC50 (Macrophomina phaseolina [13]): 77.2 µg/mL (≈ 394 µM)
inhibition at 62.5 µg/mL (Macrophomina phaseolina [14]): 28.3%
inhibition at 125 µg/mL (Macrophomina phaseolina [15]): 50.3%
inhibition at 250 µg/mL (Macrophomina phaseolina [16]): 90.3%
EC50 (Rhizoctonia solani [17]): 57.5 µg/mL (≈ 293 µM)
inhibition at 62.5 µg/mL (Rhizoctonia solani [18]): 46%
inhibition at 125 µg/mL (Rhizoctonia solani [19]): 67%
inhibition at 250 µg/mL (Rhizoctonia solani [20]): 80.3%
EC50 (Athelia rolfsii [21]): 80.2 µg/mL (≈ 409 µM)
inhibition at 62.5 µg/mL (Athelia rolfsii [22]): 33%
inhibition at 125 µg/mL (Athelia rolfsii [23]): 50%
inhibition at 250 µg/mL (Athelia rolfsii [24]): 74.3%

COC(=O)c1c(C)cc(O)c(C=O)c1O [METHYL HAEMATOMMATE]
EC50 [1]: 88.2 µg/mL (≈ 420 µM)
inhibition at 62.5 µg/mL [2]: 34%
inhibition at 125 µg/mL [3]: 47.3%
inhibition at 250 µg/mL [4]: 71.3%
EC50 (Pythium aphanidermatum [5]): 90.6 µg/mL (≈ 431 µM)
inhibition at 62.5 µg/mL (Pythium aphanidermatum [6]): 24.4%
inhibition at 125 µg/mL (Pythium aphanidermatum [7]): 46.4%
inhibition at 250 µg/mL (Pythium aphanidermatum [8]): 69.3%
EC50 (Fusarium udum [9]): 71.2 µg/mL (≈ 339 µM)
inhibition at 62.5 µg/mL (Fusarium udum [10]): 46.5%
inhibition at 125 µg/mL (Fusarium udum [11]): 50.5%
inhibition at 250 µg/mL (Fusarium udum [12]): 67.3%
EC50 (Macrophomina phaseolina [13]): 52.9 µg/mL (≈ 252 µM)
inhibition at 62.5 µg/mL (Macrophomina phaseolina [14]): 53.1%
inhibition at 125 µg/mL (Macrophomina phaseolina [15]): 61.4%
inhibition at 250 µg/mL (Macrophomina phaseolina [16]): 78.2%
EC50 (Rhizoctonia solani [17]): 50.5 µg/mL (≈ 240 µM)
inhibition at 62.5 µg/mL (Rhizoctonia solani [18]): 50.6%
inhibition at 125 µg/mL (Rhizoctonia solani [19]): 72.6%
inhibition at 250 µg/mL (Rhizoctonia solani [20]): 81.7%
EC50 (Athelia rolfsii [21]): 60.3 µg/mL (≈ 287 µM)
inhibition at 62.5 µg/mL (Athelia rolfsii [22]): 44.2%
inhibition at 125 µg/mL (Athelia rolfsii [23]): 66.6%
inhibition at 250 µg/mL (Athelia rolfsii [24]): 89.2%

CCOC(=O)c1c(C)cc(O)c(C=O)c1O [ETHYL HEMATOMMATE]
EC50 [1]: 128 µg/mL (≈ 573 µM)
inhibition at 62.5 µg/mL [2]: 15.1%
inhibition at 125 µg/mL [3]: 26.3%
inhibition at 250 µg/mL [4]: 56.5%
EC50 (Pythium aphanidermatum [5]): 133 µg/mL (≈ 592 µM)
inhibition at 62.5 µg/mL (Pythium aphanidermatum [6]): 13.1%
inhibition at 125 µg/mL (Pythium aphanidermatum [7]): 32.6%
inhibition at 250 µg/mL (Pythium aphanidermatum [8]): 50.4%
EC50 (Fusarium udum [9]): 250 µg/mL (≈ 1120 µM)
inhibition at 62.5 µg/mL (Fusarium udum [10]): 6.4%
inhibition at 125 µg/mL (Fusarium udum [11]): 13.5%
inhibition at 250 µg/mL (Fusarium udum [12]): 27.4%
EC50 (Macrophomina phaseolina [13]): 117 µg/mL (≈ 523 µM)
inhibition at 62.5 µg/mL (Macrophomina phaseolina [14]): 27.4%
inhibition at 125 µg/mL (Macrophomina phaseolina [15]): 42.8%
inhibition at 250 µg/mL (Macrophomina phaseolina [16]): 53.4%
EC50 (Rhizoctonia solani [17]): 125 µg/mL (≈ 557 µM)
inhibition at 62.5 µg/mL (Rhizoctonia solani [18]): 15.3%
inhibition at 125 µg/mL (Rhizoctonia solani [19]): 33.5%
inhibition at 250 µg/mL (Rhizoctonia solani [20]): 55.5%
EC50 (Athelia rolfsii [21]): 99 µg/mL (≈ 441 µM)
inhibition at 62.5 µg/mL (Athelia rolfsii [22]): 28.4%
inhibition at 125 µg/mL (Athelia rolfsii [23]): 47.5%
inhibition at 250 µg/mL (Athelia rolfsii [24]): 61%

COc1cc(C)c(C(=O)Oc2cc(C)c(C(=O)O)c(O)c2C)c(O)c1C=O [BAEOMYCESIC ACID]
EC50 [1]: 144 µg/mL (≈ 383 µM)
inhibition at 62.5 µg/mL [2]: 18.3%
inhibition at 125 µg/mL [3]: 38.2%
inhibition at 250 µg/mL [4]: 77.1%
EC50 (Pythium aphanidermatum [5]): 149 µg/mL (≈ 398 µM)
inhibition at 62.5 µg/mL (Pythium aphanidermatum [6]): 11.4%
inhibition at 125 µg/mL (Pythium aphanidermatum [7]): 29.3%
inhibition at 250 µg/mL (Pythium aphanidermatum [8]): 44.4%
EC50 (Fusarium udum [9]): 110 µg/mL (≈ 293 µM)
inhibition at 62.5 µg/mL (Fusarium udum [10]): 33.5%
inhibition at 125 µg/mL (Fusarium udum [11]): 47.1%
inhibition at 250 µg/mL (Fusarium udum [12]): 57.9%
EC50 (Macrophomina phaseolina [13]): 150 µg/mL (≈ 400 µM)
inhibition at 62.5 µg/mL (Macrophomina phaseolina [14]): 17.1%
inhibition at 125 µg/mL (Macrophomina phaseolina [15]): 28.4%
inhibition at 250 µg/mL (Macrophomina phaseolina [16]): 49.1%
EC50 (Rhizoctonia solani [17]): 71.3 µg/mL (≈ 190 µM)
inhibition at 62.5 µg/mL (Rhizoctonia solani [18]): 33.4%
inhibition at 125 µg/mL (Rhizoctonia solani [19]): 61.4%
inhibition at 250 µg/mL (Rhizoctonia solani [20]): 81.6%
EC50 (Athelia rolfsii [21]): 86.7 µg/mL (≈ 231 µM)
inhibition at 62.5 µg/mL (Athelia rolfsii [22]): 32.2%
inhibition at 125 µg/mL (Athelia rolfsii [23]): 44.4%
inhibition at 250 µg/mL (Athelia rolfsii [24]): 72.4%

C=C1C(=O)OC(CCCCCCCCCCCCC)C1C(=O)O (racemic) [(+/-)-Protolichesterinic acid]
EC50 [1]: 16.1 µg/mL (≈ 49.5 µM)
inhibition at 62.5 µg/mL [2]: 78.3%
inhibition at 125 µg/mL [3]: 90%
inhibition at 250 µg/mL [4]: 100%
EC50 (Pythium aphanidermatum [5]): 57.1 µg/mL (≈ 176 µM)
inhibition at 62.5 µg/mL (Pythium aphanidermatum [6]): 44.3%
inhibition at 125 µg/mL (Pythium aphanidermatum [7]): 72.3%
inhibition at 250 µg/mL (Pythium aphanidermatum [8]): 80.3%
EC50 (Fusarium udum [9]): 55.7 µg/mL (≈ 172 µM)
inhibition at 62.5 µg/mL (Fusarium udum [10]): 44.3%
inhibition at 125 µg/mL (Fusarium udum [11]): 78%
inhibition at 250 µg/mL (Fusarium udum [12]): 90.3%
EC50 (Macrophomina phaseolina [13]): 77.6 µg/mL (≈ 239 µM)
inhibition at 62.5 µg/mL (Macrophomina phaseolina [14]): 28.3%
inhibition at 125 µg/mL (Macrophomina phaseolina [15]): 50%
inhibition at 250 µg/mL (Macrophomina phaseolina [16]): 89.3%
EC50 (Rhizoctonia solani [17]): 23.1 µg/mL (≈ 71.2 µM)
inhibition at 62.5 µg/mL (Rhizoctonia solani [18]): 67%
inhibition at 125 µg/mL (Rhizoctonia solani [19]): 77%
inhibition at 250 µg/mL (Rhizoctonia solani [20]): 83.3%
EC50 (Athelia rolfsii [21]): 61.4 µg/mL (≈ 189 µM)
inhibition at 62.5 µg/mL (Athelia rolfsii [22]): 39.3%
inhibition at 125 µg/mL (Athelia rolfsii [23]): 72.2%
inhibition at 250 µg/mL (Athelia rolfsii [24]): 90%
